# Source: article PMC3321547 (Biochemistry, 2009)
# Entries after “also recorded” stand apart in the source; their conditions may differ.
# Assays:
# DKH412 [1] = assay: Inhibition of mADP release; assay type: biochemical, Drosophila
# DKH412 [2] = assay: Inhibition of basal steady state ATPase of DKH412 head dimer; assay type: biochemical, Drosophila; details: no added KCl, 7 µM DKH412 monomer
# DKH357 = assay: Inhibition of basal ATPase of monomeric DKH357; assay type: biochemical, Drosophila; details: 13.3 µM DKH357
# Procedure, shortened: (§1)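 Heads were Drosophila kinesin residues 1–346 (for the artificial dimer, fused via a TSGG linker to the GCN4-p1 coiled coil) or 1–357. Basal ATPase was run at 25 °C in A25 buffer (pH 6.9) with […], 2 mM PEP and 0.25 mM NADH, coupled to PK/LDH, KCl as indicated. A340 was read, with turbidity correction where needed. Tail-peptide titrations were fit to the quadratic mutual-depletion equation.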
# K346SC = assay: Inhibition of basal ATPase of artificial dimer K346SC; assay type: biochemical, Drosophila; details: read-out: Kd, inhibition of basal ATPase; 6 µM K346SC monomer (Fig. 3C)
# Procedure, shortened: as §1
# DKH346 = assay: Inhibition of basal ATPase of monomeric DKH346; assay type: biochemical, Drosophila; details: 6.8 µM DKH346 (Fig. 3C)
# Procedure, shortened: as §1
# K357SC = assay: Inhibition of artificial dimer K357SC; assay type: biochemical, Drosophila; details: not shown
# kinesin head domains = details: ref [6], cited from earlier work
# [3] = Sedimentation of single constructs, 25 mM KCl; assay type: physicochemical; details: A25 buffer, 0.1 mM ATP, 4 °C
compound,measurement,setting,value
"NF910-952: monomeric Drosophila kinesin tail peptide, residues 910-952, non-fusion version obtained by thrombin cleavage",maximum extent of inhibition of mADP release,"DKH412 [1]; 50 mM KCl, 25 °C, pH 6.9, 0.2 µM DKH412",75%
same,maximum inhibition of mADP release,"DKH412 [1]; no added KCl, A25 buffer pH 6.9, 25 °C, 0.2 µM DKH412",over 80%
same,stoichiometry of inhibition of basal ATPase,DKH412 [2],1 tail peptide per two head peptides
same,inhibition of monomeric DKH357 (in words),DKH357,only weakly inhibits; also recorded: not strongly inhibited
same,Kd,K346SC,330 nM
same,inhibition of monomeric DKH346 (in words),DKH346,only poorly inhibited
same,stoichiometry of inhibition of K357SC,K357SC,half-site stoichiometry
Nc1ncnc2c1ncn2[C@@H]1O[C@H](COP(=O)(O)OP(=O)(O)OP(=O)(O)O)[C@@H](O)[C@H]1O [ATP],Km,"kinesin head domains; read-out: KM for ATP, basal ATPase, absence of MTs",~2.5 nM
same,net ATP binding and hydrolysis rate,kinesin head domains,≥ 4e+06 M⁻¹ s⁻¹
Nc1ncnc2c1ncn2[C@@H]1O[C@H](COP(=O)(O)OP(=O)(O)O)[C@@H](O)[C@H]1O [ADP],rate of release as ADP,kinesin head domains; basal,~ 0.01 s^−1
DKH412: residues 1 to 412 of Drosophila kinesin with C-terminal HisTag; dimeric head construct,"s20,w, centrifuged alone",[3],5.2 S
